# Bioassay records as filed in PubChem.
# An excerpt weighted towards active compounds, which were near 2.9% of everything screened.
# SENP1 inh – blocks the human SENP1 SUMO protease catalytic domain; inhibition, % at 10 µM; 360,000 tested, 0.21% active; recombinant SENP1 catalytic domain, CyPet-SUMO1-YPet FRET cleavage; Q9P0U3;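 active = inhibition at least 30% at 10 µM, raw YFP signal under a set limit, fluorescence ratio 0.5 to 1.5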
#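 Material – human SENP1 catalytic domain · Input – SENP1 enzyme, 20 pM final · Compound dosing – single concentration of 10 µM compound, 0.5% DMSO final · Timing – enzyme reaction for 50 min at room temperature, dark · Measured by – FRET fluorescence in CFP and YFP emission channels · Control set – no-enzyme wells low, DMSO-plus-enzyme wells high control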
# SENP6 block – blocks the human protease SENP6; Q9GZR1; Recombinant SENP6 catalytic domain, aminoluciferin luminescence; inhibition, % at 10 µM; 330,000 tested, 1.8% active;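 active = inhibition above about 50% at the single tested dose, limit read from the data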
# SENP8 block-1 – blocks human SENP8 cleavage of Nedd8 substrate; Q96LD8; recombinant SENP8, Nedd8 substrate fluorescence; inhibition, % at 20 µM; 360,000 tested, 0.64% active; AID 602440; in the data active = inhibition mostly above about 40%, no sharp cut-off; inactive = mostly below about 27%
# Target sequence (Q96LD8 whole entry, looked up): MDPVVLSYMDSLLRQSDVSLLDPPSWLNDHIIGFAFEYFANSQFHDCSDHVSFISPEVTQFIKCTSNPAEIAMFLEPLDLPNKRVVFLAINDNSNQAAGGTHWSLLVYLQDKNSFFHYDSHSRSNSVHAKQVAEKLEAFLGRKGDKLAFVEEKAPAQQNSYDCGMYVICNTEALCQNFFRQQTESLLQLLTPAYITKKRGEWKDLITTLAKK
# SENP7 block – SENP7 protease inhibition. recombinant SENP7, Z-RLRGG-aminoluciferin luminescence, 40 min. inhibition, % at 5 µM. 330,000 tested, 1.5% active. AID 434973;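 active = inhibition above about 50% at the single test dose, limit read from the data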
# SENP8 block-2 – inhibitors of human SENP8 protease. 330,000 tested, 1.2% active. AID 2540. purified SENP8, Z-RLRGG-aminoluciferin cleavage, luminescence. inhibition, % at 10 µM. Q96LD8; in the data active = inhibition above about 50%
# HSP90 inh – blocks HSP90-mediated luciferase refolding in reticulocyte lysate; inhibition, % at 5.6 µM; 290,000 tested, 0.91% active; Rabbit reticulocyte lysate, luciferase refolding luminescence, 3 h;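 active = inhibition above the screen-wide mean plus 3 SD, computed separately per campaign, cut at about 16% in these data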;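 also: inhibitors lower the luminescence because luciferase stays unfolded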
# SENP8 conf – human SENP8 inhibition, confirmed | shares compounds with SENP7 block | Recombinant SENP8, Z-RLRGG-aminoluciferin luminescence, 60 min | inhibition, % at 12.5 µM | 6,200 tested, 40% active | AID 488912;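 active = mean inhibition across replicates above about 50%, limit read from the data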
# SENP6 confirm – confirmation of human SENP6 protease inhibitors | shares compounds with SENP7 block | recombinant SENP6, Z-RLRGG-aminoluciferin luminescence | inhibition, % at 12.5 µM | 6,200 tested, 58% active | AID 488915
# SENP7 confirm – human SENP7 inhibition, confirmed; shares compounds with SENP7 block; recombinant SENP7, Z-RLRGG-aminoluciferin luminescence, 40 min; inhibition, % at 12.5 µM; 6,200 tested, 69% active
# Casp3 select – inhibits human caspase-3 in SENP selectivity test; inhibition, % at 12.5 µM; purified caspase-3, Z-DEVD-aminoluciferin luminescence, 60 min; AID 488918; shares compounds with SENP7 block; 6,200 tested, 60% active;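 active = mean inhibition above about 50%, limit read from the data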
# Target sequence (P42574 28-227 limits assumed): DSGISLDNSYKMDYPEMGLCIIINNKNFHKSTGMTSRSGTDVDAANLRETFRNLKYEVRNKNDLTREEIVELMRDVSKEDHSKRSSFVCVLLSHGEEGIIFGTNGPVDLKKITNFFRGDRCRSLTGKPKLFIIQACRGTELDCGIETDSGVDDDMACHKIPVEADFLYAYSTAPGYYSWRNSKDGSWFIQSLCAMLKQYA
# Luc interf – counter-screen for SENP inhibitors: luminescence interference; shares compounds with SENP7 block; Pre-incubated SENP8/Z-RLRGG-aminoluciferin, luciferase luminescence interference; inhibition, % at 12.5 µM; 6,200 tested, 39% active;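 active = mean inhibition above about 50% when retested at one dose, limit read from the data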
# A number is an active result; – = inactive; · = not tested or not shown.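 The calls were made as follows, unless noted: active = mean inhibition above about 50% in the one-dose retest (limit read from the data); inactive = the rest.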
SMILES,SENP1 inh,SENP6 block,SENP8 block-1,SENP7 block,SENP8 block-2,HSP90 inh,SENP8 conf,SENP6 confirm,SENP7 confirm,Casp3 select,Luc interf
COc1ccc(-c2csc(C(C)(O)c3ccc(F)c(F)c3)n2)cc1 (centres undefined),–,·,–,·,·,·,·,·,·,·,·
N#Cc1c(NC(=O)c2ccccc2)sc2c1CCC2,–,63.0,–,–,–,–,–,–,–,–,–
COc1ccc(C(=O)Cn2cc([N+](=O)[O-])nc2C)cc1,–,–,–,–,–,–,·,·,·,·,·
Cc1ccccc1NC(=O)/C=C/c1cccs1,–,–,–,63,–,–,52,51,86,80,70
O=C(Nc1ccccc1OC(F)F)c1ccc(S(=O)(=O)N2CCOCC2)cc1,–,–,–,–,–,–,·,·,·,·,·
OC(c1ccccc1)(c1ccccc1)c1nccc2ccccc12,–,·,–,·,·,·,·,·,·,·,·
CCN1C(=O)/C(=C/C=C2/SCCN2C)SC1=S,–,80.0,46.8,76.5,–,–,–,–,–,–,–
CCNC(=O)Oc1ccc[nH]c1=O,–,51,–,–,–,–,–,–,–,–,–
CCO/C=C1/C(=O)N(c2ccc(OC)cc2)C(=O)c2ccccc21,–,62.6,–,–,–,–,–,70.2,–,–,–
Oc1ccc(C=Nc2cccc3ccccc23)c(O)c1,–,70,–,–,–,–,–,–,–,–,–
O=C(N/N=C/c1ccc(OC(=O)c2ccccc2Br)cc1)c1ccccn1,–,–,–,71,–,–,–,–,–,–,–
CCc1ccc(S(=O)(=O)NCC2(N3CCOCC3)CCCCC2)cc1,–,–,–,–,–,·,·,·,·,·,·
CC1CCN(S(=O)(=O)c2ccc3c(c2)N(CC(=O)NCCCN2CCCCC2C)C(=O)CS3)CC1 (centres undefined),–,–,–,–,–,–,·,·,·,·,·
CSCCC(C)N1CCC(Oc2ccc(C(=O)NCc3ccccn3)cc2)CC1 (centres undefined),–,·,–,·,·,·,·,·,·,·,·
CCn1cc(C(=O)NCc2ccc(C)o2)c2cc(OC)c(OC)cc2c1=O,–,–,–,–,–,–,·,·,·,·,·
COc1ccc(-c2cc(-c3cc(C)ccc3O)[nH]n2)cc1,–,72,–,61,56,–,75,74,88,–,–
COc1ccc(N2CCN(C(=O)C(=O)c3cccc([N+](=O)[O-])c3)CC2)cc1,–,·,–,·,·,·,·,·,·,·,·
Nc1nc2c(nnn2Cc2ccc(Cl)c(Cl)c2)c(=O)[nH]1,–,·,–,·,·,·,·,·,·,·,·
O=C(/C=C/c1ccccc1Br)c1ccc2c(c1)OCO2,–,94,–,92,91,–,72,74,64,60,54
COc1ccc(-c2cc(-c3ccc(C)cc3)n[nH]2)c(O)c1,–,58,–,–,–,–,–,–,72,–,–
COc1ccc(C(=O)C(C)Sc2nnc(C3CC3)n2C2CC2)cc1 (centres undefined),–,–,–,–,–,·,·,·,·,·,·
CCNc1nc(N)nc(-c2cc(Cl)ccc2O)n1,–,83,–,65,55,–,72,69,90,–,–
COc1ccc(/C=N/Nc2ccccn2)cc1O,–,57,–,–,–,–,–,–,77,72,64
CCCCN1C(=O)/C(=C2\SC(N3CCCCC3)=NC2=O)c2ccccc21,–,–,–,–,–,–,·,·,·,·,·
O=c1c(N2CCOCC2)coc2ccccc12,–,–,–,–,–,–,·,·,·,·,·
Cc1ccn2cc(-c3ccc(NC(=O)c4ccco4)cc3)nc2c1,–,76,–,64,–,–,55,53,86,74,–
